Experimental data from ChEMBL document CHEMBL1127512 (J Med Chem, 1994).
pKi: −log10 of the molar value.

How the values were obtained:
[1] = molecular target: Kappa-type opioid receptor (Cavia porcellus) (UniProt P41144); test: (§1) Selectivity ratio of kappa opioid receptor to that of delta opioid receptor
[2] = molecular target: Mu-type opioid receptor (Cavia porcellus) (UniProt P97266); test: (§2) Inhibitory concentration was tested on electrically stimulated guinea pig ileal longitudinal muscle using Morphine as mu opioid receptor agonist at 100 nM of the compound; type: functional
Mu-type opioid receptor (Cavia porcellus), sequence (P97266 whole entry): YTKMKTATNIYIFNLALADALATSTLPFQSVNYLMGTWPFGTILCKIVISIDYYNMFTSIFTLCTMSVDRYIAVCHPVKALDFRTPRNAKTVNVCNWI
Outline: (§3)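 Electrically stimulated guinea pig ileal longitudinal muscle (ethylketazocine, morphine) and mouse vas deferens (DADLE). Antagonist 100 nM preincubated 15 min before standard agonist testing. IC50 ratio = agonist IC50 with antagonist divided by control agonist IC50 in the same preparation. For the kappa line, Ke = [antagonist]/(IC50 ratio − 1).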

[3] = molecular target: Kappa-type opioid receptor (Cavia porcellus) (UniProt P41144); test: (§4) Antagonist potency at a concentration of 100 nM; type: functional; outline: as §3
[4] = molecular target: Kappa-type opioid receptor (Cavia porcellus) (UniProt P41144); test: (§5) Selectivity ratio of kappa opioid receptor to that of mu opioid receptor
[5] = molecular target: Delta-type opioid receptor (Mus musculus) (UniProt P32300); test: (§6) Inhibitory concentration was tested on electrically stimulated mouse vas deferens using DADLE as delta opioid receptor agonist at 100 nM of the compound; type: functional; outline: as §3
Delta-type opioid receptor (Mus musculus), sequence (P32300 whole entry): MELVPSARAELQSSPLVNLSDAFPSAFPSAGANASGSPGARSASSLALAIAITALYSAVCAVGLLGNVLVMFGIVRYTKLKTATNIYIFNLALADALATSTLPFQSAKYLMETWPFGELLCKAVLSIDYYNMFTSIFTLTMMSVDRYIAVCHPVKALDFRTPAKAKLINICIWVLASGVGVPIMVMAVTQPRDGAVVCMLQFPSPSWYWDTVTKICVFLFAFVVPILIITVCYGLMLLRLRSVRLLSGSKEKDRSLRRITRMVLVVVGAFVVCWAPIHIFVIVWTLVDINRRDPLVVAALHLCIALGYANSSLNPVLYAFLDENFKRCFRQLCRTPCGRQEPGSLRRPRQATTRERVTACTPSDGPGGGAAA

[6] = molecular target: Kappa-type opioid receptor (Cavia porcellus) (UniProt P41144); test: (§7) Inhibitory concentration was tested on electrically stimulated guinea pig ileal longitudinal muscle using ethylketazocine as kappa opioid receptor agonist at 100 nM of the compound; type: functional; outline: as §3
[7] = as §4; type: functional; outline: as §3
[8] = molecular target: Kappa-type opioid receptor (Cavia porcellus, UniProt P41144); test: The binding affinity on kappa-opioid receptor using [3H]- U-69,593 as radioligand
Kappa-type opioid receptor, sequence (P41144 whole entry): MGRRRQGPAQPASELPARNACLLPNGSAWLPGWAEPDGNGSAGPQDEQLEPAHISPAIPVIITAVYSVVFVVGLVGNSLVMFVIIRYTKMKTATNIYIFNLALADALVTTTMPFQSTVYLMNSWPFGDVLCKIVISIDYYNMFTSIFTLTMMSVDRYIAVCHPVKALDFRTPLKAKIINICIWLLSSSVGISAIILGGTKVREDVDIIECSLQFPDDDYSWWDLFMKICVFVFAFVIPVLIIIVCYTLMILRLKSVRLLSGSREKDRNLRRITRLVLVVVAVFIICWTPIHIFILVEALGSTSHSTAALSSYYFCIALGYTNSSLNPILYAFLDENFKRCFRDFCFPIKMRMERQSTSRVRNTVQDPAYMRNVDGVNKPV
Outline: (§8)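 Competition binding in guinea pig brain membranes against selective tritiated radioligands. Displacement of [3H]U69593 at kappa, [3H]DAMGO at mu, [3H]DPDPE at delta sites.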

Mu-type opioid receptor = Mu-type opioid receptor (Cavia porcellus, UniProt P97266); test: The binding affinity against mu-opioid receptor using [3H]- DAMGO as radioligand; outline: as §8
Mu-type opioid receptor, sequence (P97266 whole entry): as the sequence (P97266 whole entry) above

[9] = molecular target: Opioid receptors; delta & kappa (Homo sapiens) (UniProt P41145+P41143); test: as §1; type: protein assay
Opioid receptors; delta & kappa (Homo sapiens), sequence (P41143 whole entry, looked up): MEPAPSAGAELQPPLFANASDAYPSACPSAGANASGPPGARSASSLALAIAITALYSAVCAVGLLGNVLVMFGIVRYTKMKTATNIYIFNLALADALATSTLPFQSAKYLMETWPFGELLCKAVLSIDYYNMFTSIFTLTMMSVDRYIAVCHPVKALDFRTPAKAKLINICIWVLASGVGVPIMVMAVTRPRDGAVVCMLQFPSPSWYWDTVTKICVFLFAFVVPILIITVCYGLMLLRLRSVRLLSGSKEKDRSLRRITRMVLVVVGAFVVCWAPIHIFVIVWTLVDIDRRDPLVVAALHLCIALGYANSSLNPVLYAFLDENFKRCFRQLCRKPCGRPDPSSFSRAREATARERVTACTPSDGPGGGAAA
Opioid receptors; delta & kappa (Homo sapiens), sequence (P41145 whole entry, looked up): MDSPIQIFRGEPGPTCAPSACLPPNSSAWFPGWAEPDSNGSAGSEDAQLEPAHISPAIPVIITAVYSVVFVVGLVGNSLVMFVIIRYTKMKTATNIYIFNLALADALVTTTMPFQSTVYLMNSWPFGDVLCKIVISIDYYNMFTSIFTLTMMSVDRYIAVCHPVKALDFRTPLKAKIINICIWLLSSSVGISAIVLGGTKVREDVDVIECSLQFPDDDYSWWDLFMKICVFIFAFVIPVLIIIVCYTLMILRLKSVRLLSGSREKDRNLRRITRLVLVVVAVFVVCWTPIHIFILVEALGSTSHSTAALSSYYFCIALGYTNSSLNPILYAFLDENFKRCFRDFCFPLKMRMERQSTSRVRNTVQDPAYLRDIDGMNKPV

[10] = as §2; type: functional; outline: as §3
[11] = molecular target: T1, Opioid receptors; mu & kappa (Homo sapiens) (UniProt P41145+P35372); test: Selectivity ratio of mu opioid receptor to that of kappa opioid receptor; type: protein assay
T1 sequence (P35372 whole entry, looked up): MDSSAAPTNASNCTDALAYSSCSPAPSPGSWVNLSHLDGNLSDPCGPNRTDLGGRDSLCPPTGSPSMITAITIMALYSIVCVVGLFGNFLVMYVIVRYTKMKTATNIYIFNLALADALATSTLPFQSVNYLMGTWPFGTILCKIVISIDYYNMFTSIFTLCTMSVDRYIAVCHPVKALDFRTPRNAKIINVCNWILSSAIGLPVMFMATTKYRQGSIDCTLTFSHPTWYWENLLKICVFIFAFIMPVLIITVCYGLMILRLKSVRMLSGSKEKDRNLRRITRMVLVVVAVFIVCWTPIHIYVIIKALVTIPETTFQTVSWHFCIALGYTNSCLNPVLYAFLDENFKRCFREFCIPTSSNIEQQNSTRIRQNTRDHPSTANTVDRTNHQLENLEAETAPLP
T1 sequence (P41145 whole entry, looked up): as the sequence (P41145 whole entry, looked up) above

[12] = as §6; type: functional; outline: as §3
[13] = system: Opioid receptors; delta & kappa; test: Selectivity ratio of delta opioid receptor to that of kappa opioid receptor; type: protein assay
[14] = as §7; type: functional; outline: as §3
[15] = molecular target: T1, Opioid receptors; mu & kappa (Homo sapiens); test: as §5; type: protein assay

Kappa-type opioid receptor (Cavia porcellus), sequence (P41144 whole entry): as the sequence (P41144 whole entry) above

Structure (SMILES) | Ratio [1] | Ratio [2] | Ke [3] | Ratio [4] | Ratio [5] | Ratio [6] | Ke [7] | pKi [8] | pKi (Mu-type opioid receptor) | Ratio [9] | Ratio [10] | Ratio [11] | Ratio [12] | Ratio [13] | Ratio [14] | Ratio [15]
CCCCCN1CC[C@]23c4c5ccc(O)c4O[C@H]2c2[nH]c4c(c2C[C@@]3(O)[C@H]1C5)C[C@@]1(O)[C@H]2Cc3ccc(O)c5c3[C@@]1(CCN2CC1CC1)[C@H]4O5 | 8.7 | 3.1 | 3.8 nM | 8.7 | 3.1 | 27 |  |  |  |  |  |  |  |  |  | 
Oc1ccc2c3c1O[C@H]1c4[nH]c5c(c4C[C@@]4(O)[C@@H](C2)N(CC2CC2)CC[C@]314)C[C@@]1(O)[C@H]2Cc3ccc(O)c4c3[C@@]1(CCN2CC1CC1)[C@H]5O4 |  |  |  |  |  |  | 0.55 nM |  |  |  |  |  |  |  |  | 
N=C(N)NCCN1CC[C@]23c4c5ccc(O)c4O[C@H]2c2[nH]c4c(c2C[C@@]3(O)[C@H]1C5)C[C@@]1(O)[C@H]2Cc3ccc(O)c5c3C1(CCN2CC1CC1)[C@H]4O5 |  |  |  |  |  |  | 3.8 nM | 9.23 | 7.30 | 27 | 1.7 | 85 | 1 | 63 | 27 | 15
NCC(=O)N1CC[C@]23c4c5ccc(O)c4O[C@H]2c2[nH]c4c(c2C[C@@]3(O)[C@H]1C5)C[C@@]1(O)[C@H]2Cc3ccc(O)c5c3[C@@]1(CCN2CC1CC1)[C@H]4O5 | 5.4 | 1.4 | 9.3 nM | 8.4 | 2.2 | 11.8 |  |  |  |  |  |  |  |  |  | 
CC(=O)N1CC[C@]23c4c5ccc(O)c4O[C@H]2c2[nH]c4c(c2C[C@@]3(O)[C@H]1C5)C[C@@]1(O)[C@H]2Cc3ccc(O)c5c3[C@@]1(CCN2CC1CC1)[C@H]4O5 | 1.5 | 1.8 | 30.3 nM | 2.4 | 2.8 | 4.3 |  |  |  |  |  |  |  |  |  | 
NCC(=O)NCC(=O)N1CC[C@]23c4c5ccc(O)c4O[C@H]2c2[nH]c4c(c2C[C@@]3(O)[C@H]1C5)C[C@@]1(O)[C@H]2Cc3ccc(O)c5c3[C@@]1(CCN2CC1CC1)[C@H]4O5 |  |  |  |  |  |  | 11.7 nM | 7.68 | 7.18 |  | 2 | 3 | 0.67 | > 15 | 9.6 | 4.8
Oc1ccc2c3c1O[C@H]1c4[nH]c5c(c4C[C@@]4(O)[C@@H](C2)NCC[C@]314)C[C@@]1(O)[C@H]2Cc3ccc(O)c4c3[C@@]1(CCN2CC1CC1)[C@H]5O4 | 4.8 | 1.9 | 2.5 nM | 22 | 8.5 | 41 |  |  |  |  |  |  |  |  |  | 
NCCN1CC[C@]23c4c5ccc(O)c4O[C@H]2c2[nH]c4c(c2C[C@@]3(O)[C@H]1C5)C[C@@]1(O)[C@H]2Cc3ccc(O)c5c3[C@@]1(CCN2CC1CC1)[C@H]4O5 |  |  |  |  |  |  | 5.1 nM | 8.47 | 7.34 | 10 | 1.6 | 14 | 1.9 | 41 | 20 | 12.5
Oc1ccc2c3c1O[C@H]1c4[nH]c5c(c4C[C@@]4(O)[C@@H](C2)N(CCc2ccccc2)CC[C@]314)C[C@@]1(O)[C@H]2Cc3ccc(O)c4c3[C@@]1(CCN2CC1CC1)[C@H]5O4 | 181 | 1.8 | 2.4 nM | 24 | 2.4 | 44 |  |  |  |  |  |  |  |  |  | 
CCCCN1CC[C@]23c4c5ccc(O)c4O[C@H]2c2[nH]c4c(c2C[C@@]3(O)[C@H]1C5)C[C@@]1(O)[C@H]2Cc3ccc(O)c5c3[C@@]1(CCN2CC1CC1)[C@H]4O5 |  |  |  |  |  |  | 1.7 nM | 10.40 | 7.14 |  | 1.8 | 1820 | 1.9 |  | 61 | 
O=C(NCCN1CC[C@]23c4c5ccc(O)c4O[C@H]2c2[nH]c4c(c2C[C@@]3(O)C1=C5)C[C@@]1(O)[C@H]2Cc3ccc(O)c5c3[C@@]1(CCN2CC1CC1)[C@H]4O5)OCc1ccccc1 |  |  |  |  |  |  | 4 nM |  |  | 5.7 | 4.5 | 194 |  | 325 | 26 | 5.7
CCN1CC[C@]23c4c5ccc(O)c4O[C@H]2c2[nH]c4c(c2C[C@@]3(O)[C@H]1C5)C[C@@]1(O)[C@H]2Cc3ccc(O)c5c3[C@@]1(CCN2CC1CC1)[C@H]4O5 | 3.5 | 1.6 | 4.7 nM | 14 | 6.3 | 22 |  |  |  |  |  |  |  |  |  | 
